Assay outcomes (PubChem)
CHOP inh – inhibitors of CHOP induction in ER stress response; actives 3.8% (n = 220,000); CHO-K1 CHOP-promoter luciferase, tunicamycin-induced, 15-18 h; inhibition, % at 10 µM;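 active = compounds that reduced the stress-induced luciferase reporter signal by more than about 70% of percent inhibition, limit read from the data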
CHOP UPR activ – activators of apoptotic arm of unfolded protein response (CHOP). actives 0.34% (n = 330,000). activation, % at 10 µM. CHO-CHOP luciferase reporter, UPR activation, luminescence; percent of tunicamycin response over DMSO baseline. AID 449763;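 active = at 10 µM dose, activation of 40% or more, normalized to positive control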
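assay system = CHO CHOP reporter cells | amount = 500 CHO-CHOP cells per well | buffer or medium = F12 with 10% FBS | incubation = 16-18 h cell attachment, then 6 h compound exposure, 37 °C | detection = luminescence read with Steady-Glo | read-out = percent activation relative to tunicamycin control | controls = tunicamycin high control, DMSO low control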
UPR XBP1 act – adaptive UPR (XBP1) activation; CHO-XBP1 luciferase reporter, IRE1-XBP1 UPR activation, luminescence; percent of tunicamycin response, DMSO as zero; activation, % at 20 µM; actives 0.33% (n = 330,000);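 active = versus positive control, 20 µM dose yields 30% or more activation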
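Material – CHO cell line with stable XBP1 luciferase reporter · Buffer or medium – F12 plus 10% FBS · Compound – single point, 20 µM final compound, 1% DMSO · Schedule – 16-18 h cell attachment at 37 °C, then 6 h compound exposure · Signal – Steady-Glo luminescence read · Benchmarks – high control tunicamycin 10 µg/mL final, low control DMSO vehicle only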
VLA-4 inh – inhibition in a human VLA-4 binding assay; VLA-4 expressing cells, ligand binding flow cytometry; inhibition, % (about 7 µM as worked out from the volumes in the protocol); actives 0.2% (n = 330,000); AID 2557; P13612; in the data active = inhibition above about 50%
Target sequence (P13612 whole entry, looked up): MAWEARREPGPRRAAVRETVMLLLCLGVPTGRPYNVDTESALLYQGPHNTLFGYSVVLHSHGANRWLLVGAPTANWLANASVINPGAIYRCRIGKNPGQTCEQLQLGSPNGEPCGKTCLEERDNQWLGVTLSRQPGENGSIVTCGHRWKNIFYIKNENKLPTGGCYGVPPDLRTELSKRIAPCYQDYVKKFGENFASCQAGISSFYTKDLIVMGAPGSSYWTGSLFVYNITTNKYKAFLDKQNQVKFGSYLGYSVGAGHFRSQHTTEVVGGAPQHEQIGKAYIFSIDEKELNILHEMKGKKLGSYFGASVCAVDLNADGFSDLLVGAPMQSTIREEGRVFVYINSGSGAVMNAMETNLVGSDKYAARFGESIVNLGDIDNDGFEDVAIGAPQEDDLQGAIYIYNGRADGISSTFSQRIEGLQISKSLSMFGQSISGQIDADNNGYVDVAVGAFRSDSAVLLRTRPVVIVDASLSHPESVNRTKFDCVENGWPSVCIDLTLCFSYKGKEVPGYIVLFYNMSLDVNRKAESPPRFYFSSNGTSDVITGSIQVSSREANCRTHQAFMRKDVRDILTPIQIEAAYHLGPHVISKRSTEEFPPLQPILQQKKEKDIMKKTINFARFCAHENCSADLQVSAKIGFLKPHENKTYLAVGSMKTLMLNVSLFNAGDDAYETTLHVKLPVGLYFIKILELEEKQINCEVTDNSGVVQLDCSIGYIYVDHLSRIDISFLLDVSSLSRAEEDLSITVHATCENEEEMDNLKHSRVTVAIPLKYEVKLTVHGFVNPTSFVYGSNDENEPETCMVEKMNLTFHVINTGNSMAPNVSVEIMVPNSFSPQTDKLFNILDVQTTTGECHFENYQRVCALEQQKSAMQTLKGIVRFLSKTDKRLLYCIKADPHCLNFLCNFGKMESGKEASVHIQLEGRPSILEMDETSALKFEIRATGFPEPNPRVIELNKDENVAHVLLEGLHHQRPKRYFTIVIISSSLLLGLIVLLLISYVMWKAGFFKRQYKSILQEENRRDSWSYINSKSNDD
B2AR ag – activates human beta-2 adrenergic receptor causing internalization. P07550. Am2.2-beta2AR cells, FAP receptor internalization, flow cytometry. response, % (concentration not given with the values). actives 0.43% (n = 340,000);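 active = response above a set limit, near 3 SD of response in nonfluorescent compounds, cut at about 42% in these data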
Hits are given with their value; - = inactive; . = not tested or not shown. Only a selection was taken, and hits are over-represented in it overall.

SMILES | CHOP inh | CHOP UPR activ | UPR XBP1 act | VLA-4 inh | B2AR ag
COc1cc2c3c(c1OC)Oc1ccc(cc1)C[C@H]1c4c(cc(OC)c(OC)c4Oc4ccc(cc4)C[C@@H]3N(C)CC2)CCN1C | . | - | - | - | 45
CCN1C[C@]2(C)CC[C@H](O)[C@@]34C5C[C@@H]6[C@@H](OC)C[C@@](O)(C5[C@H]6O)[C@@H](CC23)C14 (some centres undefined) | - | . | . | . | .
NC(=O)Nc1ccc(C(=O)OCC(=O)Nc2ccc(Cl)cc2C(=O)c2ccccc2)cc1 | 76.5 | - | - | - | -
CCCCCCn1c(=O)c(C(=O)Nc2c(C)n(C)n(-c3ccccc3)c2=O)c(O)c2ccccc21 | 90 | - | - | - | -
COc1ccc(N=Cc2c(O)n(Cc3cccs3)c(=O)[nH]c2=O)cc1 | 81 | - | - | - | -
Cc1cccc(C)c1NC(=O)c1cccn(Cc2ccc3c(c2)OC(F)(F)O3)c1=O | 85.9 | - | - | - | -
CN1CCC23CCCC[C@H]2C1Cc1ccc(O)cc13 (some centres undefined) | - | . | . | . | .
Nc1c(C(=O)NCCc2ccccc2)c2nc3ccccc3nc2n1CCN1CCOCC1 | 88 | - | - | - | -
C=CCc1cc(C=C2C(=O)NC(=O)NC2=O)cc(OC)c1OCc1ccc(C(=O)O)cc1 | - | - | - | - | -
CCOc1cccc(=NC2CCCCC2)c2c(C)n(C)c(C)c12 | 79 | - | - | - | -
CN(C)C(=O)Oc1ccc2c(c1)O/C(=C\c1ccc(Cl)cc1)C2=O | . | - | - | - | -
CC(O)C(C)OC(=O)[C@@H]1C[C@@H]2c3cccc4c3c(cn4C(C)C)C[C@H]2N(C)C1 (some centres undefined) | - | . | . | . | .
S=C(N1CCCCCC1)N1CC1 | . | . | . | . | -
CCOc1ccc(N2C(=O)/C(=C/c3ccco3)C(=O)NC2=S)cc1 | . | - | - | - | -
COC[C@H]1OC(=O)c2coc3c2[C@@]1(C)C1=C(C3=O)C2CCC(=O)[C@@]2(C)C[C@H]1OC(C)=O (some centres undefined) | - | . | . | . | .
CCCCCn1c(=O)c(C(=O)Nc2ccccc2)c(O)c2ccccc21 | . | - | - | - | -
C1=C(c2c[nH]c3ccccc23)CCNC1 | 76.5 | - | - | - | .
COc1ccc(CCNC(=O)c2c(N)n(CCN3CCOCC3)c3nc4ccccc4nc23)cc1 | 76 | - | - | - | -
CC1(C)C2SCC(=O)N2CCN1CC(=O)NN (centres undefined) | 84.0 | - | - | - | -
O=C1NC(=S)N(c2ccccc2F)C(=O)/C1=C\c1cccs1 | 83 | - | - | - | -
CC(C)CC(NP(=O)(O)O[C@@H]1O[C@@H](C)[C@H](O)[C@@H](O)[C@H]1O)C(=O)NC(Cc1c[nH]c2ccccc12)C(=O)O (some centres undefined) | - | . | . | . | .
CCOP(=O)(OCC)C(CC)N1CCOCC1 (centres undefined) | - | - | - | - | -
Cc1cccc(CN2CCN(c3ccc(Cl)cc3)CC2)c1 | 82.6 | - | - | - | -
O=c1cc(C(F)(F)F)c2cc3c4c(c2o1)CCCN4CCC3 | 93.1 | - | - | - | -
COc1cccc(/C=C2\N=C(c3cncc(Br)c3)OC2=O)c1 | 85 | - | - | - | -
SMILES | CHOP inh | CHOP UPR activ | UPR XBP1 act | VLA-4 inh | B2AR ag
Cc1cc2c(C(C)C)c(O)c(O)c(C=O)c2c(O)c1-c1c(C)cc2c(C(C)C)c(O)c(O)c(C=O)c2c1O | 109 | . | . | . | .
CC12CCC3c4ccc(OP(=O)(N5CC5)N5CC5)cc4CCC3C1CCC2=O (centres undefined) | . | . | . | . | -
N#CC1c2ccccc2-n2nncc2CN1Cc1cc(Cl)cc(Cl)c1 (centres undefined) | . | . | . | . | 94.1
N[C@@H](Cn1ccc(=O)[nH]c1=O)C(=O)O | - | . | . | . | .
Clc1ccc2c(c1)C(c1ccccc1Cl)=NCc1nnc(N3CCN(CCOc4ccccc4)CC3)n1-2 | 88 | - | - | - | -
FC(F)(F)c1ccc2c(c1)N(CCCN1CCN(CCCl)CC1)c1ccccc1S2 | - | - | - | - | 68
Oc1ccc2c3c1O[C@H]1c4oc5ccccc5c4C[C@@]4(O)C(C2)N(CC2CC2)CCC314 (some centres undefined) | - | . | . | . | .
Cc1cc(/C=C2\C(=O)NC(=O)N(c3ccc(Cl)cc3)C2=O)c(C)n1C | 79 | - | - | - | -
Cc1cc(OCC(=O)NCc2ccncc2)c2c3c(c(=O)oc2c1)CCC3 | . | - | - | - | -
Cc1cccc(N2C(=O)NC(=O)/C(=C\c3cc(C)n(-c4sc5c(c4C#N)CCCC5)c3C)C2=O)c1C | - | - | - | - | -
C[C@]12CCC3C(CC[C@H]4C[C@@H](O)CC[C@]34C)C1CC[C@@H]2N (some centres undefined) | . | - | - | - | -
Cc1ccc(CN2C(=O)NC(=O)C3(Cc4c(nc5ccccn5c4=O)N4CCCCCC43)C2=O)cc1 (centres undefined) | 86 | - | - | - | -
Cc1cccc(CN2CCN(Cc3ccc(Cl)cc3)CC2)c1 | - | - | - | - | -
COc1cccc(NP(=O)(Oc2ccccc2Cl)Oc2ccccc2Cl)c1 | 91.0 | - | - | - | -
CC1=C(O)C(=O)C=C2C1=CC=C1C2(C)CCC2(C)C3CC(C)(C(=O)O)CCC3(C)CCC12C (centres undefined) | . | . | . | . | 105.0
C=CCn1c(O)c(C=Nc2ccc(N(CC)CC)cc2)c(=O)[nH]c1=O | 71 | - | - | - | -
CC(C)CCNC(=O)c1c(N)n(CC2CCCO2)c2nc3ccccc3nc12 (centres undefined) | 76 | - | - | - | -
O=C1NC(=O)C2(Cc3ccccc3N3CCCC32)C(=O)N1c1cccc(Cl)c1 (centres undefined) | - | - | - | - | -
O=c1[nH]c(=O)n(CC2CCCO2)c(O)c1/C=C1\C=Nc2ccccc21 (centres undefined) | - | - | - | - | -
COC(=O)C1=C(c2ccccc2)C[C@@H]2CC[C@H]1N2C(=O)NCC1CC1 | . | - | - | - | -
Cc1ccc(O)c(CN2CCC3CCC(C3)C2)c1 (centres undefined) | . | . | . | . | -
Brc1ccc(CN2CCNCC2)s1 | 71 | - | - | - | -
CCc1ccccc1N1C(=O)NC(=O)/C(=C\c2cc(C)n(C)c2C)C1=O | - | - | - | - | 61
Cc1ccc(N2C(=O)NC(=O)C3(Cc4ccccc4N4CCN(c5ccccc5)CC43)C2=O)cc1 (centres undefined) | 70.5 | - | - | - | -
O=C(Cn1ncc2c3ccccc3n(Cc3ccccc3F)c2c1=O)N1CCC2(CC1)OCCO2 | - | - | - | - | 50.5
CC1OC(OC2C=C3CCC4C(CCC5(C)C(c6ccc(=O)oc6)CCC45O)C3(C)CC2)C(O)C(OC2OC(CO)C(O)C(O)C2O)C1O (centres undefined) | . | . | . | . | -
O=C1NC(=O)N(Cc2ccc(F)cc2)C(=O)/C1=C\C=C\c1ccco1 | - | - | - | - | 48
CCCC1C(C#N)=C(N)Oc2c1c(=O)oc1ccccc21 (centres undefined) | - | - | - | - | -
